Assay results taken from PubChem BioAssay AID504383 (The Scripps Research Institute Molecular Screening Center, 2011).
About 1,200 (48%) of roughly 2,500 compounds were called active.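 The calls were made as follows: active = mean activation above the low control average plus 3 SD, as set in the primary screen (cut at about 12% in these data); inactive = the rest.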 The set was probably picked from earlier hits. Some of the results follow.

The compounds below were run against Troponin I, cardiac muscle (Homo sapiens) + Troponin T, cardiac muscle (Homo sapiens) + Troponin C, slow skeletal and cardiac muscles (Homo sapiens) (UniProt P19429+P45379+P63316) (assay: calcium sensitizers of cardiac thin filaments – biochemical, IANBD-TnC fluorescence, triplicate, confirmation (AID 504383;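 also: 0% = DMSO at 0.472 mM calcium and 100% = DMSO at 2.9 mM calcium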)). Conditions: IANBD-labeled cardiac RTF, Ca2+ sensitivity fluorescence; at 7.2 µM; active compounds read high; scaled from EC20 to saturating calcium; tested at EC20 calcium, 0.472 mM.
In short: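 Material: labelled regulated thin filaments; Reagent: 0.472 mM calcium; Incubation: 15 min compound incubation with filaments at 25 °C; Detection: filament fluorescence intensity; Evaluation: fluorescence increase normalised to calcium controls; Benchmarks: low control EC20 calcium, high control EC100 calcium.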
With `O=C(NC1CCCCC1)C(c1ccc(F)cc1)N(Cc1ccccc1)C(=O)CN1C(=O)c2ccccc2S1(=O)=O` (configuration not stated) the activation was 165% (active). For `C=CCn1c(O)c(CN2CCN(Cc3ccccc3)CC2)c(C)c(C#N)c1=O`, the activation was 3.99% (inactive). With `CCN(CC)c1ccc(NC(=S)Nc2ccc(F)cc2)cc1` the activation was 5.29% (inactive). For `O=C(NCc1ccco1)c1cc(-c2cccc(Cl)c2)on1`, the activation was 4.34% (inactive). With `CCCCN1C(=O)/C(=C/C=C2/CC(C)(C)CN2C)SC1=S` the activation was 2.58% (inactive). For `Cc1nnc(NC(=O)CS(=O)(=O)Cc2ccccc2)s1`, the activation was 5.16% (inactive). In the case of `N#C/C(=C/c1ccc(N2CCOCC2)o1)c1nc2ccccc2[nH]1`, the activation is reported as 11.4% (inactive). In the case of `COc1cccc(/C=N/c2nc3ccccc3[nH]2)c1O`, the activation is reported as 6.09% (inactive). `O=C(CN1C(=O)c2ccccc2C1=O)NCc1ccc(N2CCOCC2)cc1` was tested, and the activation was 12.4% (active). In the case of `COc1ccc(N/C=C2\C(=O)CCc3c2oc2cc(Cl)c(O)c(Cl)c32)cc1`, the activation is reported as 47.7% (active). With `CN1CCN(c2ccc(-c3cccc(NC(=O)COc4ccccc4)c3)nn2)CC1` the activation was 25% (active). In the case of `O=C1c2ccsc2SCCN1Cc1ccc(F)cc1`, the activation is reported as 27.7% (active). For `Cc1ccc(S(=O)(=O)NCCCCCC(=O)Nc2ccccc2C)cc1`, the activation was 34.1% (active). With `CCCCn1c(N)c(N(CC(C)C)C(=O)Cc2ccc(S(=O)(=O)N3CCOCC3)s2)c(=O)[nH]c1=O` the activation was 8.87% (inactive). With `N#Cc1ccc(S(=O)(=O)NC2CCN(Cc3ccccc3)CC2)cc1` the activation was 9.61% (inactive). In the case of `CCC1Oc2ccc(C)cc2N(CC(=O)NCc2cccs2)C1=O` (configuration not stated), the activation is reported as -5.95% (inactive). For `Cc1cccc(C)c1NC(=O)CN(C1CCCCC1)S(C)(=O)=O`, the activation was 9.63% (inactive). For `Nc1nnnn1/N=C/c1cc(Cl)cc(Cl)c1O`, the activation was 11% (inactive). For `C[C@H]1CN([C@@H](C)CO)C(=O)Cc2cc(NC(=O)CCC(F)(F)F)ccc2O[C@H]1CN(C)S(C)(=O)=O`, the activation was 15.4% (active). With `CCOC(=O)Nc1ccc(NCc2ccc(F)cc2)nc1N` the activation was 5.72% (inactive). In the case of `O=C(NCc1ccc(OC(F)(F)F)cc1)c1cccc2c1C(=O)c1ccc(N3CCCCC3)cc1S2(=O)=O`, the activation is reported as 17.5% (active). With `O=C(O)C1=C[C@H](c2ccccc2)C[C@H](OCc2ccc(CO)cc2)O1` the activation was 1.76% (inactive). For `CC1(C(=O)Nc2nnc(SCc3ccccc3)s2)Cc2ccccc2C(=O)O1` (configuration not stated), the activation was 22.1% (active). In the case of `COc1cc(/C=C2\CC/C(=C\c3ccc(OCCO)c(OC)c3)C2=O)ccc1OCCO`, the activation is reported as 7.54% (inactive). `CCOC(=O)c1c(-c2ccccc2Cl)csc1NC(=O)c1cc(S(=O)(=O)N2CCOCC2)ccc1C` was tested, and the activation was 12.7% (active). In the case of `c1ccc2c(c1)CCCN2Cc1nnnn1CC1CCCO1` (configuration not stated), the activation is reported as 7.11% (inactive). With `O=C(NCc1ccco1)c1cccc2c1C(=O)c1ccc(N3CCCC3)cc1S2(=O)=O` the activation was 7.33% (inactive). With `CCOc1ccc(C2C(C#N)=C(N)SC(N)=C2C#N)cc1OCC` the activation was 51.3% (active). `CCOc1ccc(Cn2c3ccc(OC)cc3c3nc4ccccc4nc32)cc1` was tested, and the activation was 81.5% (active). For `O=C(Cc1c(F)cccc1Cl)Nc1nccs1`, the activation was 1.97% (inactive). In the case of `Cc1ccc2c(c1)c(/C=C/c1cc[n+](C)cc1)c(C)n2C`, the activation is reported as 11% (inactive). `CCOC(=O)c1c(NC(=S)N2CCN(C)CC2)sc2c1CCN(C(=O)OCC)C2` was tested, and the activation was 7.96% (inactive). With `COc1ccc(O)c(/C=C2/SC(=S)N(Cc3ccccc3)C2=O)c1` the activation was 0.43% (inactive). `CN1CCN(/N=C/c2ccc(OCc3ccccc3)cc2)CC1` was tested, and the activation was 309% (active). `C[C@H](CO)N1C[C@H](C)[C@@H](CN(C)C(=O)Nc2ccccc2)Oc2ccc(NC(=O)Nc3ccc4c(c3)OCO4)cc2C1=O` was tested, and the activation was 9.67% (inactive). For `N#CC1=C(N)Oc2cc(O)c(Cl)cc2C1c1ccccc1F` (configuration not stated), the activation was 162% (active). For `CN(C)S(=O)(=O)c1ccc(C(=O)Oc2cc(=O)[nH]c3ccccc23)cc1`, the activation was 10.2% (inactive). In the case of `O=C(Nn1cnnc1)c1cc([N+](=O)[O-])cc([N+](=O)[O-])c1`, the activation is reported as 11.3% (inactive). With `Cc1oc2c(cc(NS(=O)(=O)c3ccc(C(C)C)cc3)c3ccccc32)c1C(=O)O` the activation was 9.7% (inactive). For `CN(/N=C/c1ccc(O)cc1O)c1ncc(C(F)(F)F)cc1Cl`, the activation was 6.15% (inactive). With `CC1CCN(S(=O)(=O)c2ccc(N=NC3=C(O)CC(C)(C)CC3=O)cc2)CC1` the activation was 11.9% (active). In the case of `C#CCN1c2ccccc2Sc2cccnc21`, the activation is reported as 13.6% (active). `CCOc1ccccc1-c1c2cc(O)c(=O)cc-2oc2cc(O)c(O)cc12` was tested, and the activation was 8.3% (inactive). `CC(=O)c1ccc(NC(=O)CN2C(=O)/C(=C/C=C/c3ccccc3)SC2=S)cc1` was tested, and the activation was 13.7% (active). For `Nc1ccc2nc3c(=O)[nH]c(=S)[nH]c3nc2c1`, the activation was 28.7% (active). In the case of `CCOC(=O)Cc1csc(N(C)C)n1`, the activation is reported as 10.1% (inactive). With `Cn1ncc(N=Cc2c(O)ccc3ccccc23)c1C(=O)Nc1cccc(Cl)c1` the activation was 8.95% (inactive). In the case of `Cc1c(C(=O)NCc2ccc3c(c2)cc(C)n3C)cccc1[N+](=O)[O-]`, the activation is reported as 8.1% (inactive). With `Cc1ccc(C)c(C2=NNC(=O)CC2)c1` the activation was 2.35% (inactive). `Oc1[nH]c2ccccc2c1N=Nc1ccccc1Cl` was tested, and the activation was 4.59% (inactive). For `CC(C)n1cc(/C=C/c2cc[n+](C)cc2)c2ccccc21`, the activation was 31.7% (active). `CCn1c(=N)n(CC(O)c2ccccc2)c2ccccc21` (configuration not stated) was tested, and the activation was 9.44% (inactive). With `CCn1nc(-c2ccccc2)c2nc3ccccc3nc21` the activation was 26.2% (active). In the case of `COc1ccc(OC)c(NC(=O)CNC(=O)Cn2c(C)cc3ccccc3c2=O)c1`, the activation is reported as 3680% (active). In the case of `COc1ccccc1NS(=O)(=O)c1cc(C(=O)NCCN2CCOCC2)ccc1Cl`, the activation is reported as 2.55% (inactive). `CCc1ccc(C(=O)Nc2cccnc2Oc2ccc(Cl)cc2)cc1` was tested, and the activation was 22% (active). For `CCOc1cccc(NC(=O)/C(C#N)=C\c2cn(CC(=O)O)c3ccccc23)c1`, the activation was 7.03% (inactive). In the case of `Cc1ccsc1C1NC(=O)c2c(sc3c2CCN(C)C3)N1` (configuration not stated), the activation is reported as 63.1% (active). For `CC1(C)c2ccccc2N2CC(=O)N(CC(N)=O)C21C` (configuration not stated), the activation was 70.2% (active). `COc1cccc(CNC(=O)CCS(=O)(=O)c2cc3c(cc2C)NC(=O)CO3)c1` was tested, and the activation was 7.4% (inactive). In the case of `CCOc1ccc(C2C(C#N)=C(N)SC(N)=C2C#N)c(OCC)c1`, the activation is reported as 10% (inactive). In the case of `c1ccc2[nH]c3cc4ncnc4cc3nc2c1`, the activation is reported as 27.5% (active).
